From ChEMBL document CHEMBL1127395, “Synthesis and antimicrobial activity of novel 3-[(aminopyrimidiniumyl)thio]methyl cephalosporins” (1994)
Values after ≈ are worked out from the molar mass of the structure shown.

Tested on: Proteus vulgaris
Assay: In vitro minimum inhibitory concentration for Proteus vulgaris (ATCC-6059) by agar dilution method
Type: functional
Details: Proteus vulgaris; read-out: MIC
Outline: (§1)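 Two-fold serial dilutions of each compound dispersed in Mueller-Hinton agar; plates spot-inoculated with 2 μL of standard test strain at 10^7 CFU/mL, incubated 37 °C for 20 h; MIC read as lowest concentration inhibiting growth.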

SMILES | MIC [µg/mL]
CC[n+]1c(N)cc(N)nc1SCC1=C(C(=O)[O-])N2C(=O)C(NC(=O)/C(=N\OC(C)(C)C(=O)O)c3cnc(N)s3)C2SC1 (configuration not stated) | 0.03 (≈ 0.047 µM)
CC(C)(O/N=C(\C(=O)NC1C(=O)N2C(C(=O)[O-])=C(CSc3nc(N)cc(N)[n+]3C3CC3)CSC12)c1cnc(N)s1)C(=O)O (configuration not stated) | 0.13 (≈ 0.2 µM)
Cn1cn[n+]2c(SCC3=C(C(=O)[O-])N4C(=O)C(NC(=O)/C(=N\OC(C)(C)C(=O)O)c5cnc(N)s5)C4SC3)nc(N)cc12 (configuration not stated) | 0.06 (≈ 0.0925 µM)
CC(C)(O/N=C(\C(=O)N[C@@H]1C(=O)N2C(C(=O)[O-])=C(C[n+]3ccccc3)CS[C@H]12)c1csc(N)n1)C(=O)O [CEFTAZIDIME] | 0.06 (≈ 0.11 µM)

Tested on: Escherichia coli
Assay: In vitro minimum inhibitory concentration for Escherichia coli (ATCC-10536) by agar dilution method
Type: functional
Details: Escherichia coli; read-out: MIC
Outline: as §1

SMILES | MIC [µg/mL]
CC[n+]1c(N)cc(N)nc1SCC1=C(C(=O)[O-])N2C(=O)C(NC(=O)/C(=N\OC(C)(C)C(=O)O)c3cnc(N)s3)C2SC1 (configuration not stated) | 0.06 (≈ 0.0941 µM)
CC(C)(O/N=C(\C(=O)NC1C(=O)N2C(C(=O)[O-])=C(CSc3nc(N)cc(N)[n+]3C3CC3)CSC12)c1cnc(N)s1)C(=O)O (configuration not stated) | 0.13 (≈ 0.2 µM)
Cn1cn[n+]2c(SCC3=C(C(=O)[O-])N4C(=O)C(NC(=O)/C(=N\OC(C)(C)C(=O)O)c5cnc(N)s5)C4SC3)nc(N)cc12 (configuration not stated) | 0.06 (≈ 0.0925 µM)
CC(C)(O/N=C(\C(=O)N[C@@H]1C(=O)N2C(C(=O)[O-])=C(C[n+]3ccccc3)CS[C@H]12)c1csc(N)n1)C(=O)O [CEFTAZIDIME] | 0.06 (≈ 0.11 µM)

Tested on: Staphylococcus epidermidis
Assay: In vitro minimum inhibitory concentration for Staphylococcus epidermidis (ATCC-12228) by agar dilution method
Type: functional
Details: Staphylococcus epidermidis; read-out: MIC
Outline: as §1

SMILES | MIC [µg/mL]
CC[n+]1c(N)cc(N)nc1SCC1=C(C(=O)[O-])N2C(=O)C(NC(=O)/C(=N\OC(C)(C)C(=O)O)c3cnc(N)s3)C2SC1 (configuration not stated) | 1 (≈ 1.57 µM)
CC(C)(O/N=C(\C(=O)NC1C(=O)N2C(C(=O)[O-])=C(CSc3nc(N)cc(N)[n+]3C3CC3)CSC12)c1cnc(N)s1)C(=O)O (configuration not stated) | 2 (≈ 3.08 µM)
Cn1cn[n+]2c(SCC3=C(C(=O)[O-])N4C(=O)C(NC(=O)/C(=N\OC(C)(C)C(=O)O)c5cnc(N)s5)C4SC3)nc(N)cc12 (configuration not stated) | 1 (≈ 1.54 µM)
CC(C)(O/N=C(\C(=O)N[C@@H]1C(=O)N2C(C(=O)[O-])=C(C[n+]3ccccc3)CS[C@H]12)c1csc(N)n1)C(=O)O [CEFTAZIDIME] | 4 (≈ 7.32 µM)

Tested on: Klebsiella aerogenes
Assay: In vitro minimum inhibitory concentration for Enterobacter aerogenes (ATCC-29751) by agar dilution method
Type: functional
Details: Klebsiella aerogenes; read-out: MIC
Outline: as §1

SMILES | MIC [µg/mL]
CC[n+]1c(N)cc(N)nc1SCC1=C(C(=O)[O-])N2C(=O)C(NC(=O)/C(=N\OC(C)(C)C(=O)O)c3cnc(N)s3)C2SC1 (configuration not stated) | 2 (≈ 3.14 µM)
CC(C)(O/N=C(\C(=O)NC1C(=O)N2C(C(=O)[O-])=C(CSc3nc(N)cc(N)[n+]3C3CC3)CSC12)c1cnc(N)s1)C(=O)O (configuration not stated) | 2 (≈ 3.08 µM)
Cn1cn[n+]2c(SCC3=C(C(=O)[O-])N4C(=O)C(NC(=O)/C(=N\OC(C)(C)C(=O)O)c5cnc(N)s5)C4SC3)nc(N)cc12 (configuration not stated) | 1 (≈ 1.54 µM)
CC(C)(O/N=C(\C(=O)N[C@@H]1C(=O)N2C(C(=O)[O-])=C(C[n+]3ccccc3)CS[C@H]12)c1csc(N)n1)C(=O)O [CEFTAZIDIME] | 4 (≈ 7.32 µM)

Tested on: Citrobacter freundii
Assay: In vitro minimum inhibitory concentration for Citrobacter freundii (ATCC-8090) by agar dilution method
Type: functional
Details: Citrobacter freundii; read-out: MIC
Outline: as §1

SMILES | MIC [µg/mL]
CC[n+]1c(N)cc(N)nc1SCC1=C(C(=O)[O-])N2C(=O)C(NC(=O)/C(=N\OC(C)(C)C(=O)O)c3cnc(N)s3)C2SC1 (configuration not stated) | 0.13 (≈ 0.204 µM)
CC(C)(O/N=C(\C(=O)NC1C(=O)N2C(C(=O)[O-])=C(CSc3nc(N)cc(N)[n+]3C3CC3)CSC12)c1cnc(N)s1)C(=O)O (configuration not stated) | 0.13 (≈ 0.2 µM)
Cn1cn[n+]2c(SCC3=C(C(=O)[O-])N4C(=O)C(NC(=O)/C(=N\OC(C)(C)C(=O)O)c5cnc(N)s5)C4SC3)nc(N)cc12 (configuration not stated) | 0.13 (≈ 0.2 µM)
CC(C)(O/N=C(\C(=O)N[C@@H]1C(=O)N2C(C(=O)[O-])=C(C[n+]3ccccc3)CS[C@H]12)c1csc(N)n1)C(=O)O [CEFTAZIDIME] | 0.13 (≈ 0.238 µM)

Tested on: Pseudomonas aeruginosa
Assay: In vitro minimum inhibitory concentration for Pseudomonas aeruginosa (ATCC 10145) by agar dilution method
Type: functional
Details: not given
Outline: as §1

SMILES | MIC [µg/mL]
CC[n+]1c(N)cc(N)nc1SCC1=C(C(=O)[O-])N2C(=O)C(NC(=O)/C(=N\OC(C)(C)C(=O)O)c3cnc(N)s3)C2SC1 (configuration not stated) | 2 (≈ 3.14 µM)
CC(C)(O/N=C(\C(=O)NC1C(=O)N2C(C(=O)[O-])=C(CSc3nc(N)cc(N)[n+]3C3CC3)CSC12)c1cnc(N)s1)C(=O)O (configuration not stated) | 4 (≈ 6.16 µM)
Cn1cn[n+]2c(SCC3=C(C(=O)[O-])N4C(=O)C(NC(=O)/C(=N\OC(C)(C)C(=O)O)c5cnc(N)s5)C4SC3)nc(N)cc12 (configuration not stated) | 4 (≈ 6.17 µM)
CC(C)(O/N=C(\C(=O)N[C@@H]1C(=O)N2C(C(=O)[O-])=C(C[n+]3ccccc3)CS[C@H]12)c1csc(N)n1)C(=O)O [CEFTAZIDIME] | 2 (≈ 3.66 µM)

Tested on: Pseudomonas aeruginosa
Assay: In vitro minimum inhibitory concentration for Pseudomonas aeruginosa (ATCC-27853) by agar dilution method
Type: functional
Details: Pseudomonas aeruginosa; read-out: MIC
Outline: as §1

SMILES | MIC [µg/mL]
CC[n+]1c(N)cc(N)nc1SCC1=C(C(=O)[O-])N2C(=O)C(NC(=O)/C(=N\OC(C)(C)C(=O)O)c3cnc(N)s3)C2SC1 (configuration not stated) | 1 (≈ 1.57 µM)
CC(C)(O/N=C(\C(=O)NC1C(=O)N2C(C(=O)[O-])=C(CSc3nc(N)cc(N)[n+]3C3CC3)CSC12)c1cnc(N)s1)C(=O)O (configuration not stated) | 2 (≈ 3.08 µM)
Cn1cn[n+]2c(SCC3=C(C(=O)[O-])N4C(=O)C(NC(=O)/C(=N\OC(C)(C)C(=O)O)c5cnc(N)s5)C4SC3)nc(N)cc12 (configuration not stated) | 2 (≈ 3.08 µM)
CC(C)(O/N=C(\C(=O)N[C@@H]1C(=O)N2C(C(=O)[O-])=C(C[n+]3ccccc3)CS[C@H]12)c1csc(N)n1)C(=O)O [CEFTAZIDIME] | 1 (≈ 1.83 µM)

Tested on: Klebsiella pneumoniae
Assay: In vitro minimum inhibitory concentration for Klebsiella pneumoniae (ATCC-10031) by agar dilution method
Type: functional
Details: Klebsiella pneumoniae; read-out: MIC

SMILES | MIC [µg/mL]
CC[n+]1c(N)cc(N)nc1SCC1=C(C(=O)[O-])N2C(=O)C(NC(=O)/C(=N\OC(C)(C)C(=O)O)c3cnc(N)s3)C2SC1 (configuration not stated) | 0.06 (≈ 0.0941 µM)
CC(C)(O/N=C(\C(=O)NC1C(=O)N2C(C(=O)[O-])=C(CSc3nc(N)cc(N)[n+]3C3CC3)CSC12)c1cnc(N)s1)C(=O)O (configuration not stated) | 0.06 (≈ 0.0923 µM)
Cn1cn[n+]2c(SCC3=C(C(=O)[O-])N4C(=O)C(NC(=O)/C(=N\OC(C)(C)C(=O)O)c5cnc(N)s5)C4SC3)nc(N)cc12 (configuration not stated) | 0.06 (≈ 0.0925 µM)

Tested on: Enterobacter cloacae
Assay: In vitro minimum inhibitory concentration for Enterobacter cloacae (ATCC-27508) by agar dilution method
Type: functional
Details: Enterobacter cloacae; read-out: MIC
Outline: as §1

SMILES | MIC [µg/mL]
CC[n+]1c(N)cc(N)nc1SCC1=C(C(=O)[O-])N2C(=O)C(NC(=O)/C(=N\OC(C)(C)C(=O)O)c3cnc(N)s3)C2SC1 (configuration not stated) | 0.03 (≈ 0.047 µM)
CC(C)(O/N=C(\C(=O)NC1C(=O)N2C(C(=O)[O-])=C(CSc3nc(N)cc(N)[n+]3C3CC3)CSC12)c1cnc(N)s1)C(=O)O (configuration not stated) | 0.03 (≈ 0.0462 µM)
Cn1cn[n+]2c(SCC3=C(C(=O)[O-])N4C(=O)C(NC(=O)/C(=N\OC(C)(C)C(=O)O)c5cnc(N)s5)C4SC3)nc(N)cc12 (configuration not stated) | 0.02 (≈ 0.0308 µM)
CC(C)(O/N=C(\C(=O)N[C@@H]1C(=O)N2C(C(=O)[O-])=C(C[n+]3ccccc3)CS[C@H]12)c1csc(N)n1)C(=O)O [CEFTAZIDIME] | 0.03 (≈ 0.0549 µM)

Tested on: Staphylococcus aureus
Assay: In vitro minimum inhibitory concentration for Staphylococcus aureus (ATCC 6538p) by agar dilution method
Type: functional
Details: Staphylococcus aureus, ATCC 6538p; read-out: MIC
Outline: as §1

SMILES | MIC [µg/mL]
CC[n+]1c(N)cc(N)nc1SCC1=C(C(=O)[O-])N2C(=O)C(NC(=O)/C(=N\OC(C)(C)C(=O)O)c3cnc(N)s3)C2SC1 (configuration not stated) | 2 (≈ 3.14 µM)
CC(C)(O/N=C(\C(=O)NC1C(=O)N2C(C(=O)[O-])=C(CSc3nc(N)cc(N)[n+]3C3CC3)CSC12)c1cnc(N)s1)C(=O)O (configuration not stated) | 4 (≈ 6.16 µM)
Cn1cn[n+]2c(SCC3=C(C(=O)[O-])N4C(=O)C(NC(=O)/C(=N\OC(C)(C)C(=O)O)c5cnc(N)s5)C4SC3)nc(N)cc12 (configuration not stated) | 8 (≈ 12.3 µM)
CC(C)(O/N=C(\C(=O)N[C@@H]1C(=O)N2C(C(=O)[O-])=C(C[n+]3ccccc3)CS[C@H]12)c1csc(N)n1)C(=O)O [CEFTAZIDIME] | 8 (≈ 14.6 µM)

Tested on: Salmonella typhimurium
Assay: In vitro minimum inhibitory concentration for Salmonella Typhimurium (ATCC-14028) by agar dilution method
Type: functional, Salmonella enterica subsp. enterica serovar Typhimurium
Details: Salmonella enterica; read-out: MIC
Outline: as §1

SMILES | MIC [µg/mL]
CC[n+]1c(N)cc(N)nc1SCC1=C(C(=O)[O-])N2C(=O)C(NC(=O)/C(=N\OC(C)(C)C(=O)O)c3cnc(N)s3)C2SC1 (configuration not stated) | 0.25 (≈ 0.392 µM)
CC(C)(O/N=C(\C(=O)NC1C(=O)N2C(C(=O)[O-])=C(CSc3nc(N)cc(N)[n+]3C3CC3)CSC12)c1cnc(N)s1)C(=O)O (configuration not stated) | 0.5 (≈ 0.77 µM)
Cn1cn[n+]2c(SCC3=C(C(=O)[O-])N4C(=O)C(NC(=O)/C(=N\OC(C)(C)C(=O)O)c5cnc(N)s5)C4SC3)nc(N)cc12 (configuration not stated) | 0.25 (≈ 0.385 µM)
CC(C)(O/N=C(\C(=O)N[C@@H]1C(=O)N2C(C(=O)[O-])=C(C[n+]3ccccc3)CS[C@H]12)c1csc(N)n1)C(=O)O [CEFTAZIDIME] | 0.25 (≈ 0.457 µM)

Tested on: Serratia marcescens
Assay: In vitro minimum inhibitory concentration for Serratia marcescens (ATCC-27117) by agar dilution method
Type: functional
Details: Serratia marcescens; read-out: MIC
Outline: as §1

SMILES | MIC [µg/mL]
CC[n+]1c(N)cc(N)nc1SCC1=C(C(=O)[O-])N2C(=O)C(NC(=O)/C(=N\OC(C)(C)C(=O)O)c3cnc(N)s3)C2SC1 (configuration not stated) | 0.13 (≈ 0.204 µM)
CC(C)(O/N=C(\C(=O)NC1C(=O)N2C(C(=O)[O-])=C(CSc3nc(N)cc(N)[n+]3C3CC3)CSC12)c1cnc(N)s1)C(=O)O (configuration not stated) | 0.25 (≈ 0.385 µM)
Cn1cn[n+]2c(SCC3=C(C(=O)[O-])N4C(=O)C(NC(=O)/C(=N\OC(C)(C)C(=O)O)c5cnc(N)s5)C4SC3)nc(N)cc12 (configuration not stated) | 0.25 (≈ 0.385 µM)
CC(C)(O/N=C(\C(=O)N[C@@H]1C(=O)N2C(C(=O)[O-])=C(C[n+]3ccccc3)CS[C@H]12)c1csc(N)n1)C(=O)O [CEFTAZIDIME] | 0.13 (≈ 0.238 µM)
